Hits are enriched below; roughly 1.8% of the tested compounds scored in any of these assays.
SUMO Mot1 rescue – inhibitors of SUMOylation pathway: yeast Mot1-301 growth rescue; S. cerevisiae Mot1-301 growth rescue, ATP luminescence, 38.5C; percent above DMSO median, 100 means doubled; growth rescue, % at 18.8 µM; 1% of 320,000 active; AID 2716;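 active = every valid replicate shows activation above 250% relative to neutral control wells; inactive = the rest, any valid replicate at or below 250%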;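 also: OY570 slx delta 5 strain wells were the positive control but not used for scaling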
C2C12 statin – protects C2C12 myotubes from simvastatin toxicity. ATP luminescence, 48 h; scaled: DMSO 0, geranylgeraniol control 100. rescue of ATP level, % at 7.49 µM. 0.78% of 330,000 active;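 active = mean ATP rescue above about 67%, or every replicate alone reaching that limit, limit read from the data, passing the limit was not always enough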;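 also: myotubes were challenged with 10 µM simvastatin during compound exposure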
Efflux pump mplx – blocks antifungal efflux pumps in multiplex yeast assay; inhibition, % at 10 µM; S. cerevisiae Candida pump triplex, Nile Red efflux; 0.44% of 330,000 active; AID 485275;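 active = plate passing quality check with inhibition over a set limit, or well fluorescence over plate mean plus 4 SD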;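 also: Nile Red retained in pooled yeast measured as flow cytometry median fluorescence; 0% = buffer negative control and 100% = Enniatin B positive control; higher means more Nile Red kept so more efflux inhibition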
Cneo AK release – causes C. neoformans cell lysis. adenylate kinase release luminescence, 4 h; normalised: neutral wells 0, clomiphene wells 100. lysis activity, % at 15 µM. 0.2% of 360,000 active. AID 651654;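 active = mean lysis activity across replicates of at least 80%, whatever share of replicates individually reach that level; inactive = mean lysis activity below 80%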
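read-out = cell lysis signal | test system = log-phase Cryptococcus neoformans yeast cells | input = cells at 5 × 10^6 per mL | medium = fresh YPD growth medium | signal = luminescent adenylate kinase detection reagent | timing = 4 h at 37 °C static, read 1 h later | dosing = single dose | controls = Clomiphene as positive lysis control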
Cmpd fluor yeast – counter-screen for efflux pump inhibitors: compound fluorescence; shares compounds with Efflux pump mplx; S. cerevisiae AD/pABC3, flow cytometry; fluorescence ratio to DMSO, % at 10 µM; 4% of 1,700 active;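 active = fluorescence ratio to DMSO above its plate's cutoff, the plate mean ratio plus 5 SD, cut at about 210% in these data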;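 also: unstained yeast with no Nile Red so the signal is compound autofluorescence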
Mdr1 pump inh – blocks the Candida albicans Mdr1 efflux pump in yeast; shares compounds with Efflux pump mplx; S. cerevisiae AD/CaMDR1, Nile Red efflux, flow cytometry; inhibition, % at 10 µM; 1% of 1,700 active; AID 588518; in the data active = inhibition above about 26%;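 also: 0% = DMSO vehicle and 100% = reference inhibitor; higher means more Nile Red retained so more efflux inhibition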
CaCdr2 efflux inh – inhibitors of Candida albicans Cdr2 efflux pump. shares compounds with Efflux pump mplx. S. cerevisiae AD/CaCDR2, Nile Red retention, flow cytometry. Nile Red retention ratio vs DMSO, % at 10 µM. 4% of 1,700 active; in the data active = Nile Red retention ratio vs DMSO above about 190%;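 also: higher ratio means more blocking of Cdr2 efflux of the dye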
CaCdr1 efflux inh – Candida Cdr1 efflux pump inhibition; shares compounds with Efflux pump mplx; S. cerevisiae AD/CaCDR1, Nile Red efflux, flow cytometry; inhibition, % at 10 µM; 1% of 1,700 active;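 active = inhibition above the screen-wide mean plus twice its standard deviation, cut at about 32% in these data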
Active calls of the source: *; u = inconclusive; x = not tested or not shown.

SMILES	SUMO Mot1 rescue	C2C12 statin	Efflux pump mplx	Cneo AK release	Cmpd fluor yeast	Mdr1 pump inh	CaCdr2 efflux inh	CaCdr1 efflux inh
CC(Nc1nc(-c2ccccc2)nc2ccccc12)c1ccccc1 (centres undefined)	28	-26	1.9*	-2	100	0	106	0
O=S(=O)(NC[C@H]1N[C@H](CO)[C@@H]1c1ccccc1)c1ccccc1	x	2	x	-6	x	x	x	x
COc1ccc(C(C)C)cc1S(=O)(=O)NCc1ccccn1	-4	x	0	-4	x	x	x	x
Cc1ccc(NC(=O)C[n+]2cc(-c3ccccc3)n3c2CCC3)c(C)c1	-2	x	0	x	89	0	87	0
Cc1c(CN2CCCC(C(=O)Nc3cccc(-n4cccn4)c3)C2)cnn1C (centres undefined)	1	-10	1	0	x	x	x	x
COc1ccc(OCCSc2nnc(CCNC(=O)c3ccc(OC)cc3)n2C)cc1	13	-8	24*	-3	105	0	106	0
N#CCCn1cc(C=C(C#N)C#N)c(-c2ccc(Cl)cc2)n1	-32	x	0	x	x	x	x	x
C[C@@H]1CN([C@H](C)CO)C(=O)Cc2cc(NS(C)(=O)=O)ccc2O[C@H]1CN(C)Cc1ccc(Oc2ccccc2)cc1	x	8	x	0	x	x	x	x
CCCCCCn1c(N2CCC(C)CC2)nc2c1c(=O)[nH]c(=O)n2C	2	8	0	2	x	x	x	x
C#CC[N+](C)(C)CCCCCCCCCCCC	50	x	1.0*	x	100	0	495*	0
O=C(COc1ccc(Br)cc1)N/N=C1/SCC(=O)N1Cc1ccccc1	-13	x	0	x	x	x	x	x
O=C(Oc1ccccc1/C=C\C(=O)c1cc2ccccc2o1)c1ccccc1	8	x	16*	x	103	0	100	0
CN(c1ccccc1C(=O)Nc1cccnc1)S(C)(=O)=O	12	x	0	-19	x	x	x	x
Cc1ccc(NC(=S)N2CCN(Cc3ccccc3)CC2)cc1	-13	x	0	x	x	x	x	x
Cc1ccc(S(=O)(=O)c2cc3c(=O)n4ccccc4nc3n(CCc3ccccc3)c2=N)cc1	-2	-9	0.4*	1	108	0	116	0
CCCCCC(=O)N1C[C@H](n2cc(COC(=O)c3ccccc3)nn2)[C@@H](O)C[C@@H]1c1ccc(Cl)cc1	x	9	x	-2	x	x	x	x
CCn1c(SCC(=O)N/N=C/C(C)=C/c2ccco2)nnc1-c1ccccc1	-7	x	0.8*	3	117	0	110	0
O=C(NCc1cccs1)c1ccc(Cl)c(S(=O)(=O)N2CCOCC2)c1	x	13	x	-1	x	x	x	x
CCN1/C(=C2/SC(=S)N(NC(C)=O)C2=O)Sc2ccccc21	69	12	0.8*	0	100	0	96	0
O=C1c2cccc3c([N+](=O)[O-])ccc(c23)C(=O)N1O	-33	-1	4.1*	2	138	1	262*	1
Oc1ccc(C(=S)N2CCCCC2)cc1	28	-3	0	0	x	x	x	x
Cc1ccc(/C=c2\sc3nc(-c4ccccc4Br)nn3c2=O)o1	-10	12	0	1	99	0	109	0
CC(=O)Oc1ccc(N2C(=O)c3cccc4c([N+](=O)[O-])ccc(c34)C2=O)cc1	2	u	1	-2	x	x	x	x
COC(=O)C1(C)NCCc2c1[nH]c1ccccc21 (centres undefined)	6	7	0	-3	x	x	x	x
COc1ccc(N=c2oc3cc(O)ccc3cc2C(=O)NCC2CCCO2)cc1 (centres undefined)	4	x	0	6	x	x	x	x
SMILES	SUMO Mot1 rescue	C2C12 statin	Efflux pump mplx	Cneo AK release	Cmpd fluor yeast	Mdr1 pump inh	CaCdr2 efflux inh	CaCdr1 efflux inh
CCC(Sc1nc2ccccc2[nH]1)C(=O)Nc1cc(C)on1 (centres undefined)	x	-18	0	9	x	x	x	x
O=C1c2cccc3c([N+](=O)[O-])ccc(c23)C(=O)N1c1ccc(Cl)cn1	160	129*	2.1*	15	265*	1	177	0
Cc1nc2sccn2c(=O)c1CCN1CCC(=C(c2ccc(F)cc2)c2ccc(F)cc2)CC1	46	1	0	0	x	x	x	x
COC(=O)[C@H](CCSC)NC(=O)NCc1ccccn1	-16	-12	0.8*	1	105	0	112	0
O=C(O)CCCC(=O)NCCCc1ccccc1	134	0	0	-3	x	x	x	x
O=C(O)/C=C/c1cn(-c2ccccc2)nc1-c1ccc(-c2ccc([N+](=O)[O-])cc2)o1	-8	-14	0.9*	-4	129	0	121	0
CCN(CC)S(=O)(=O)c1cccc(C(=O)OCC(=O)NCCN2C(=O)CSC2=O)c1	6	11	0	0	92	0	85	0
Cc1c(C(=O)NC2CCCCC2)oc2c1C(=O)CC(C)(C)C2	25	1	0	3	x	x	x	x
O=C(CN(Cc1ccc(F)cc1)C(=O)c1csnn1)NC1CCCC1	25	-27	0	-1	x	x	x	x
CCOCCCn1c(=N)c(S(=O)(=O)c2ccc(C)cc2)cc2c(=O)n3cc(C)ccc3nc21	6	-11	1.2*	-1	105	0	123	0
CCOC(=O)c1sc(NC(=O)C2CC2)nc1C	11	-11	0	-3	x	x	x	x
O=C(CSc1ncn[nH]1)NCCc1ccc(Cl)cc1	-11	18	0	0	x	x	x	x
CCCNC(=O)Nc1ccc2c(c1)C(=O)N(C)C[C@@H](OC)[C@@H](C)CN(Cc1cccnc1)[C@H](C)CO2	x	-3	x	-2	x	x	x	x
CN(C)C(=O)c1cc(C(=O)c2ccc(F)cc2F)c[nH]1	2	15	0	-1	x	x	x	x
CCOc1ccc(N2C(=O)c3ccccc3NC2(C)CC)cc1 (centres undefined)	-17	1	0	-6	x	x	x	x
Cc1c(NC(=O)c2ncn[nH]2)cccc1-c1nc2ccccc2s1	17	x	6.2*	x	101	0	98	0

Assay outcomes (PubChem)
